For orientation: IC50 means the midpoint of a concentration-inhibition curve.

This experiment addresses T1, Nitric oxide synthase, inducible (Mus musculus, UniProt P29477).
T1 sequence (P29477 whole entry): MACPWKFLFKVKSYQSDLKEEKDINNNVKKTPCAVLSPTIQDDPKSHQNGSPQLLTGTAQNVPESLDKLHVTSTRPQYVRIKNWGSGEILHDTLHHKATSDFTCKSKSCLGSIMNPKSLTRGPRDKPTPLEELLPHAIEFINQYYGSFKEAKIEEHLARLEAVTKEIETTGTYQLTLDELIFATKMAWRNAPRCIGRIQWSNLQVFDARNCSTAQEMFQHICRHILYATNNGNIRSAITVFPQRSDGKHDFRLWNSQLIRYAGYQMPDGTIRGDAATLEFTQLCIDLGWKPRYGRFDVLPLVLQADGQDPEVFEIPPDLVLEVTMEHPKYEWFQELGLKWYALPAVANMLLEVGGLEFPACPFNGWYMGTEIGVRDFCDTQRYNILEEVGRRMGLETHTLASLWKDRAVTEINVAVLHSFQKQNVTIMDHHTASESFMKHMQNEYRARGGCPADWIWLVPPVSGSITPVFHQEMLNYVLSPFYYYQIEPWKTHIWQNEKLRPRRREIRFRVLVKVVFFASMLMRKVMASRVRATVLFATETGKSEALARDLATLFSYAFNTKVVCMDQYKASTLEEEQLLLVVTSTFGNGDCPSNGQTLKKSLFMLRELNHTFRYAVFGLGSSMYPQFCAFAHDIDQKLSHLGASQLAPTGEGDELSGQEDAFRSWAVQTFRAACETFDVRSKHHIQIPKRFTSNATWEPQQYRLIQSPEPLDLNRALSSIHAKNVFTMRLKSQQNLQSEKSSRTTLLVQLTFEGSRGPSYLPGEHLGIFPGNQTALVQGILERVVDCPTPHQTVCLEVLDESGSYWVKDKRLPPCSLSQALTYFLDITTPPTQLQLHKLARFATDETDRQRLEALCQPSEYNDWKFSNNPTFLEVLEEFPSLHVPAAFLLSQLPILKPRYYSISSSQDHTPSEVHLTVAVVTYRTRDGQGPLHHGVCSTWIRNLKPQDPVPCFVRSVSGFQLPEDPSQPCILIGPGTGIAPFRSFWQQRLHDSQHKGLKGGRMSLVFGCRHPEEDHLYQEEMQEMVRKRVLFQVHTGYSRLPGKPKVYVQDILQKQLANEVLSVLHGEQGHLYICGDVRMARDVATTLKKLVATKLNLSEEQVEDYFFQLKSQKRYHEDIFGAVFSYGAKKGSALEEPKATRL
Nature of the experiment: Inhibition of iNOS-mediated nitric oxide production in LPS-stimulated mouse BV2 cells measured after 24 hrs of post-stimulation by Griess reaction method. In outline: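 Murine BV2 microglia in DMEM with 5% FBS were given compound at 1–50 µM and stimulated with LPS 0.5 µg/mL. Nitrite accumulated in the medium was measured by Griess reagent 24 h after stimulation. IC50 given as mean ± SEM of three experiments on different days using cells from different passages.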
Background: The Griess reaction detects nitrite, a stable product of nitric oxide.
Turning to `O=C(/C=C/c1ccccc1)c1cc(C(=O)/C=C/c2ccccc2)c(O)cc1O`, the IC50 came out at 5.44 µM. `COc1ccc(/C=C/C(=O)c2cc(C(=O)/C=C/c3ccc(OC)cc3)c(O)cc2O)cc1` came in with an IC50 of 25.7 µM. Compound `COc1cccc(/C=C/C(=O)c2cc(C(=O)/C=C/c3cccc(OC)c3)c(O)cc2O)c1` registered a concentration for half-maximal inhibition (IC50) of 8.09 µM. Compound `COc1cccc(/C=C/C(=O)c2cc(C(=O)/C=C/c3cccc(OC)c3OC)c(O)cc2O)c1OC` gave a 50% inhibitory concentration (IC50) of 1.82 µM. With `COc1ccc(/C=C/C(=O)c2cc(C(=O)/C=C/c3ccc(OC)c(OC)c3)c(O)cc2O)cc1OC`, half-maximal inhibition (IC50) was put at 0.95 µM. `COc1ccc(/C=C/C(=O)c2cc(C(=O)/C=C/c3ccc(OC)c(OC)c3OC)c(O)cc2O)c(OC)c1OC` returned an IC50 of 7.04 µM. `COc1ccc(OC)c(/C=C/C(=O)c2cc(C(=O)/C=C/c3cc(OC)ccc3OC)c(O)cc2O)c1` came in with a half-maximal inhibitory concentration (IC50) of 23.3 µM.

With `O=C(/C=C/c1ccco1)c1cc(C(=O)/C=C/c2ccco2)c(O)cc1O`, the IC50 came out at 4 µM. The result for `Cc1ccc(/C=C/C(=O)c2cc(C(=O)/C=C/c3ccc(C)o3)c(O)cc2O)o1` reads 36.3 µM; that for `Cc1ccsc1/C=C/C(=O)c1cc(C(=O)/C=C/c2sccc2C)c(O)cc1O`, 43.3 µM. The same measure for `O=C(/C=C/c1ccccn1)c1cc(C(=O)/C=C/c2ccccn2)c(O)cc1O`: 8.65 µM; for `CC(=O)c1cc(C(=O)C=Cc2ccc3c(c2)OCO3)c(O)cc1O`: 17.7 µM.

The values are drawn from BindingDB's records for doi:10.1016/j.ejmech.2011.10.026 (National Cheng Kung University, 2012).
